Laboratory results: PubChem BioAssay
The source made the active and inactive calls.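 How the source made its calls, unless noted: active means viability at or below 10% of carrier control in both of two separate runs; inconclusive means viability at or below 10% in only one of the two runs; inactive means the rest.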

Key:
[1] = reducers of endogenous Her2 protein level, primary screen, SKBR3 breast tumor cells, AlphaScreen, ATP viability (AID 461;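 active means Her2 level under about 52% in both replicate screens, with viability over 70% of control, limit read from the data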;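 on Her2 level: lower value means less Her2 protein in the cells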;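 on viability: percent of carrier control wells set as 100% viability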); conditions: 18-24 h, measured here: SKBR3 viability, ATP luminescence, at 10 µM
[2] = target: Receptor tyrosine-protein kinase erbB-2 (Homo sapiens) (UniProt P04626); assay: as above; conditions: 18-24 h, at 10 µM, stronger effect = lower value
Sequence of Receptor tyrosine-protein kinase erbB-2 (Homo sapiens) (P04626 whole entry, looked up): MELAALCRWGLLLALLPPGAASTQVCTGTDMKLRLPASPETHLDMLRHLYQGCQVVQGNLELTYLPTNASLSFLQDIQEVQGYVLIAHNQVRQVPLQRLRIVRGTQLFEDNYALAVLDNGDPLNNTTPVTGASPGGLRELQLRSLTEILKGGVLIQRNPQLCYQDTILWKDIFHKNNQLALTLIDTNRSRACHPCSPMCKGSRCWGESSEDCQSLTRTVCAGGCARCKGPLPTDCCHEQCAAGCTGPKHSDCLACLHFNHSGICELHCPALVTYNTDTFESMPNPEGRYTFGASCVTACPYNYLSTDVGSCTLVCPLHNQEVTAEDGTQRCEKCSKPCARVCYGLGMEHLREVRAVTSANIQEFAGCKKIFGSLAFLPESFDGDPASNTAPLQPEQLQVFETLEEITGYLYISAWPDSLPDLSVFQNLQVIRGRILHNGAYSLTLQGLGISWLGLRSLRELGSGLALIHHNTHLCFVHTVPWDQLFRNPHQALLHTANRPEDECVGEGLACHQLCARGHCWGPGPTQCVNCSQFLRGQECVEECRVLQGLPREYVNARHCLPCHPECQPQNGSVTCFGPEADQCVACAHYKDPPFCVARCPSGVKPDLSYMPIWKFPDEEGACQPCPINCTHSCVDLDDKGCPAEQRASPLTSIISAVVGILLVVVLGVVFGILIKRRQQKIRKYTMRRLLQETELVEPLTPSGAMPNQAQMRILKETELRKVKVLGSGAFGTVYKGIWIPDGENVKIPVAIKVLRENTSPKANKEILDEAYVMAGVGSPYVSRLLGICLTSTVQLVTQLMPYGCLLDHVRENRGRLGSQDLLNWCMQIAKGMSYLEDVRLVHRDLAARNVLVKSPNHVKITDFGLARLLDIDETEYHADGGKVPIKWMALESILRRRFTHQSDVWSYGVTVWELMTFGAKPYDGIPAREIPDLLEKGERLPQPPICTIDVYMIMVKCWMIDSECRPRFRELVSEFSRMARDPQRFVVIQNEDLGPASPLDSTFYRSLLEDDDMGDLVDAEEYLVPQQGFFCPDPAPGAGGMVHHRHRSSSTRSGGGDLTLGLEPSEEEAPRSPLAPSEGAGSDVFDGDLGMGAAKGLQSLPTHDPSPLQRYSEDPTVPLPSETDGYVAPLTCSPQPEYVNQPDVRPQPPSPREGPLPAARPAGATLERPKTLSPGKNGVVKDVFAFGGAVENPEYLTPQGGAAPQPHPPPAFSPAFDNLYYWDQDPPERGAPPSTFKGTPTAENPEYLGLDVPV

[3] = SK-BR-3 cell growth inhibitors, pilot screen, 24 h, human (AID 572); conditions: SK-BR-3 viability, CellTiter-Glo luminescence, at 10 µM, stronger effect = lower value;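 further: compound exposure lasted between 18 and 24 h rather than exactly 24 h; 100% = carrier-treated control wells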
[4] = HUVEC growth inhibition – cell-based, human, primary screen (AID 575;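 active means viability at or below 30% in both replicate assays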;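 further: 100% = median of untreated cell wells with 0.1% DMSO on each plate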); conditions: HUVEC proliferation, CellTiter-Glo luminescence, 72 h; at 10 µM; stronger effect = lower value
Method in brief: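 Assay system: Primary human umbilical vein endothelial cells | Quantity: 1250 cells per well | Medium: Supplemented EBM, 2% fetal bovine serum | Detection: CellTiter-Glo luminescence measuring cellular ATP | Read-out: % viability vs DMSO wells | Plate: Collagen-coated 384-well format | Times: 72 h exposure, 37 °C, 5% CO2, 30 min RT equilibration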

[5] = growth inhibitors of H69AR lung tumor, primary screen, human, duplicate replicates (AID 580;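 active means viability at or under a set limit in both replicates, limit being median viability minus 3 SD, cut at about 48% in these data, passing the limit was not always enough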;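 further: 100% = mean luminescence of untreated wells and 0% = no signal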); conditions: H69AR lung tumor cells viability, ATP luminescence, 72 h; at 10 µM; stronger effect = lower value
[6] = reversal of MRP1-mediated doxorubicin resistance, pilot screen, H69AR cells, doxorubicin co-treatment (AID 601;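 active means viability loss from added drug above about 55%, and viability with drug at most 40%, in both replicates, limit read from the data, passing the limit was not always enough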); conditions: CellTiter-Glo, 72 h, at 10 µM; for differential viability (reversal): stronger effect = higher value
[7] = 384-well plate pilot, post-Golgi transport modulator project, inhibition of yeast transport mutant growth (AID 636; in the data active means inhibition above about 31%); conditions: absorbance 615 nm, about 18 h, stronger effect = higher value
[8] = growth suppression of yeast trafficking mutant, preliminary HTS, modulators of trafficking downstream of Golgi apparatus project, 1536-format plate, OD 615 nm (AID 637; in the data active means inhibition above about 30%); conditions: yeast transport mutant growth, absorbance 615 nm, 18 h; stronger effect = higher value
[9] = H69AR cells + 2 uM doxorubicin, measured here: viability with 2 uM doxorubicin, stronger effect = lower value
[10] = H69AR cells, compound alone cytotoxicity

| SMILES | viability [1] [%] | Her2 level [2] | viability [3] | viability [4] | viability [5] | differential viability (reversal) ([6]; H69AR cells + 2 uM doxorubicin) | viability [6, 9] [%] | viability [6, 10] [%] | inhibition [7] | inhibition [8] |
| --- | --- | --- | --- | --- | --- | --- | --- | --- | --- | --- |
| COc1ccc(S(=O)(=O)NCC(c2cccnc2)N2CCN(c3ccc(F)cc3)CC2)cc1C (stereo not given) | 91.5 | 80% (inactive) | 91.5% (inactive) | 99.1% (inactive) | 87.4% (inactive) | -0.665% (inactive) | 88.1 | 87.4 | -1.04% (inactive) | -0.98% (inactive) |
| Cc1ccc(C2N(c3ccc(Cl)c(Cl)c3)C(=O)C3CCCN32)o1 (stereo not given) | 99 | 82.5% (inactive) | 99% (inactive) | 78.7% (inactive) | 96.2% (inactive) | 6.78% (inactive) | 89.4 | 96.2 | -1.45% (inactive) | 0.32% (inactive) |
| CC(=O)Nc1ccc(S(=O)(=O)NCC(C)NS(=O)(=O)c2ccc(NC(C)=O)cc2)cc1 (stereo not given) | 106 | 114% (inactive) | 106% (inactive) | 94.5% (inactive) | 98.6% (inactive) | 3.06% (inactive) | 95.5 | 98.6 | 0.13% (inactive) | -1.27% (inactive) |
| CCn1nc(C(=O)OCC(=O)c2cc(C)n(Cc3cccs3)c2C)c2ccccc2c1=O | 93.5 | 93% (inactive) | 93.5% (inactive) | 84.1% (inactive) | 83.6% (inactive) | -9.39% (inactive) | 93 | 83.6 | -3.2% (inactive) | 26.6% (inactive) |
| COc1ccc(CNc2ccc(C(=O)O)cc2)cc1 | 102 | 87% (inactive) | 102% (inactive) | 93% (inactive) | 91.7% (inactive) | 4.9% (inactive) | 86.8 | 91.7 | -3.87% (inactive) | 8.55% (inactive) |
| CCCCc1nccn1CCn1ccnc1CCCC | 87 | 85.5% (inactive) | 87% (inactive) | 97% (inactive) | 85.8% (inactive) | -0.88% (inactive) | 86.7 | 85.8 | -3.47% (inactive) | 1.61% (inactive) |
| COC(=O)c1ccc(NC(=O)C(C)N2C(=O)c3ccccc3C2=O)cc1 (stereo not given) | 109 | 94% (inactive) | 109% (inactive) | 108% (inactive) | 108% (inactive) | 14.8% (inactive) | 92.8 | 108 | 0.41% (inactive) | -3.65% (inactive) |
| c1ccc(-c2nnc(OCCN3CCOCC3)c3ccccc23)cc1 | 112 | 118% (inactive) | 112% (inactive) | 87.3% (inactive) | 84.2% (inactive) | -5.76% (inactive) | 89.9 | 84.2 | -4.08% (inactive) | 2.62% (inactive) |
| O=C(O)Cn1cc(C(=O)c2ccco2)c2ccccc21 | 95 | 100% (inactive) | 95% (inactive) | 105% (inactive) | 85.5% (inactive) | -4.73% (inactive) | 90.3 | 85.5 | -0.52% (inactive) | 3.61% (inactive) |
| CCCCOc1cccc(NC(=O)CSc2nccn2C)c1 | 107 | 81.5% (inactive) | 107% (inactive) | 99.9% (inactive) | 85.3% (inactive) | -1.98% (inactive) | 87.3 | 85.3 | -7.03% (inactive) | 0.5% (inactive) |
| COc1ccc(S(=O)(=O)N(C)CC(=O)N2CCCCC2)cc1Cl | 80 | 106% (inactive) | 80% (inactive) | 96.6% (inactive) | 93.5% (inactive) | 6.07% (inactive) | 87.4 | 93.5 | -5.41% (inactive) | 1.8% (inactive) |
| CC(C)(C)C1CCc2[nH]nc(C(=O)O)c2C1 (stereo not given) | 104 | 86.5% (inactive) | 104% (inactive) | 92.3% (inactive) | 98% (inactive) | 3% (inactive) | 95 | 98 | -2.43% (inactive) | 1.11% (inactive) |
| CC(=O)c1c(C)nc(C)nc1NC(=O)Cc1ccccc1 | 106 | 102% (inactive) | 106% (inactive) | 93.9% (inactive) | 93.9% (inactive) | -6.36% (inactive) | 100 | 93.9 | -5% (inactive) | -3.55% (inactive) |
| Cc1cc(NC(=O)CSc2ccc(Cl)cc2)no1 | 88.5 | 114% (inactive) | 88.5% (inactive) | 91.3% (inactive) | 61% (inactive) | -10.7% (inactive) | 71.7 | 61 | -0.66% (inactive) | 22.3% (inactive) |
